These results are taken from ChEMBL document CHEMBL1147159, “Dihydroxypyrimidine-4-carboxamides as novel potent and selective HIV integrase inhibitors” (J Med Chem, 2007).

The structures appear in SMILES notation. Calls of active or inactive are those of the source. The rule behind the calls is not given here.

Series [1] can be described thus: Inhibition of HIV1 integrase strand transfer activity. Set-up: species or system Human immunodeficiency virus 1. Put shortly: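 Recombinant HIV-1 integrase (0.1 µM) is preassembled on immobilized oligonucleotides. Inhibitors are added after assembly and washes, and strand transfer is then measured. IC50 is the concentration reducing integrase activity by 50%. Mean of at least three independent experiments.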

Series [2] relates to Human immunodeficiency virus 1. The experiment in a line: Antiviral activity against HIV1 infected MT4 cells by p24 core antigen ELISA in presence of 10% FBS. It is filed as functional, organism-based. The conditions noted are these: Human immunodeficiency virus 1, MT4; for IC95: read-out: CIC95. (In general: ELISA stands for enzyme-linked immunosorbent assay.)
For series [3], the system named is Human immunodeficiency virus 1. The series can be described thus: Antiviral activity against HIV1 infected MT4 cells by p24 core antigen ELISA in presence of 50% norman human serum. The conditions noted are these: Human immunodeficiency virus 1, MT4; for IC95: read-out: CIC95. The series is classed as functional, organism-based.
Series [4] can be described thus: Half life in rat at 2.4 mg/kg, iv. It is filed as ADME, organism-based. More on the design: dose 2.4 mg/kg, route intravenous. The conditions noted are these: in vivo. Put shortly: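 Half-life is the terminal-phase plasma value following iv administration.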
The species entered for series [5] is Homo sapiens. The series can be described thus: Inhibition of human DNA polymerase alpha at 10 uM.
The species named for series [6] is Homo sapiens. The experiment in a line: Inhibition of human DNA polymerase beta at 10 uM.
The species entered for series [7] is Homo sapiens. The experiment in a line: Inhibition of human DNA polymerase gamma at 10 uM.
The test system of series [8] is Human immunodeficiency virus. The experiment in a line: Inhibition of HIV reverse transcriptase at 50 uM.
The target in series [9] is RNA-directed RNA polymerase (Hepacivirus hominis) (UniProt O39930). The experiment in a line: Inhibition of HCV RNA polymerase at 50 uM.
A short description of series [10]: Plasma clearance in rat at 2.4 mg/kg, iv and 2.4 mg/kg, po. The series is classed as ADME, organism-based.

Compound `CN1C2CCC1(c1nc(O)c(O)c(C(=O)NCc3ccc(F)cc3)n1)CC2` showed an IC50 in series [1] of 50 nM. Also, the IC95 in series [2] and in series [3] was 120 nM each time.

On to `O=C(NCc1ccc(F)cc1)c1nc(Cc2ccccc2)nc(O)c1O`, for which, in [1], the midpoint of inhibition, the IC50, lay at 50 nM.

Turning to `O=C(NCc1ccc(F)cc1)c1ncnc(O)c1O`, in [1], the concentration for half-maximal inhibition (IC50) turned out to be 60 nM.

`CN1CCOCC1c1nc(O)c(O)c(C(=O)NCc2ccc(F)cc2)n1` (stereo not given) gave an IC50 in series [1] of 30 nM. Moreover, the IC95 in series [2] was determined as 30 nM; in series [3] it was 230 nM.

In series [1], `O=C(NCC1CCCCC1)c1nc(-c2cccs2)nc(O)c1O` gave an IC50 of 50000 nM.

`O=C(NCc1ccc(F)cc1)c1nc(C2CCNCC2)nc(O)c1O` gave an IC50 in series [1] of 1230 nM. Besides, the IC95 in series [2] and in series [3] was above 10000 nM each time.

In series [1], `COc1ccc(Cc2nc(O)c(O)c(C(=O)NCc3ccc(F)cc3)n2)cc1OC` yielded an IC50 of 150 nM. The IC95 in [2] is above 10000 nM.

In [1], `CCN1CCCCC1c1nc(O)c(O)c(C(=O)NCc2ccc(F)cc2)n1` (stereo not given) showed an IC50 of 100 nM. Further, the IC95 in [2] was found to be 250 nM; in [3] it was 500 nM.

`CN(C)C(C)(c1nc(O)c(O)c(C(=O)NCc2ccc(F)cc2)n1)C(F)(F)F` (stereo not given): the IC50 in series [1] was 8 nM. Further, the values for the IC95 in series [2] and in series [3] were 60 nM and 1000 nM, respectively.

As to `O=C(Nc1ccccc1)c1nc(-c2cccs2)nc(O)c1O`, in series [1], it took 1000 nM to reach half-maximal inhibition (IC50).

In series [1], `O=C(NCc1ccc(F)cc1)c1nc(-c2cccs2)nc(O)c1O` showed an IC50 of 10 nM. This compound also gave a half-life in series [4] of 1.3 h.

In [1], `C[C@H](NC(=O)c1nc(-c2cccs2)nc(O)c1O)c1ccccc1` registered an IC50 of 500 nM.

Regarding `O=C(NCc1ccccc1)c1nc(-c2cccs2)nc(O)c1O`, the IC50 in series [1] amounted to 80 nM; in [2], 5000 nM; in [3] it was 59000 nM. Besides, the result in series [5], in series [6], in series [7], in [8] and in [9] was inactive. Besides, the half-life in [4] is 3 h. The clearance in [10] was determined as 5 mL/min/kg.

Compound `CN(C)Cc1nc(O)c(O)c(C(=O)NCc2ccc(F)cc2)n1` gave an IC50 in series [1] of 200 nM. The IC95 is 1000 nM in series [2] and above 1000 nM in series [3].

Consider `CC(c1nc(O)c(O)c(C(=O)NCc2ccc(F)cc2)n1)N(C)C` (stereo not given), for which the IC50 in [1] was found to be 10 nM. Also, the IC95 in series [2] was determined as 120 nM; in series [3] it was 500 nM.

Compound `C[C@@H](NC(=O)c1nc(-c2cccs2)nc(O)c1O)c1ccccc1` displayed a half-maximal inhibitory concentration (IC50) in [1] of 5000 nM.

In turn, `O=C(NCc1ccc(F)cc1)c1nc(C(c2ccccc2)N2CCOCC2)nc(O)c1O` (stereo not given) showed an IC50 in series [1] of 50 nM. Besides, the IC95 in series [2] was determined as 630 nM.

For `O=C(NCc1ccc(F)cc1)c1nc(-c2ccccn2)nc(O)c1O`, the half-maximal inhibitory concentration (IC50) in series [1] was found to be 50 nM.

In series [1], `CN1CCN(C)C(c2nc(O)c(O)c(C(=O)NCc3ccc(F)cc3)n2)C1` (stereo not given) gave an IC50 of 230 nM. The results for the IC95 in series [2] and in [3] were 120 nM and 620 nM, respectively.

Consider `O=C(NCc1ccc(F)cc1)c1nc(C2CCCNC2)nc(O)c1O` (stereo not given), for which the midpoint of inhibition in series [1], the IC50, lay at 800 nM. The IC95 in [2] and in [3] was above 10000 nM in each case.

With `Cc1ccc(-c2nc(O)c(O)c(C(=O)NCc3ccc(F)cc3)n2)cc1`, in series [1], inhibition was half-maximal at 20 nM (IC50).

In series [1], `CN1CCN(C)C(C)(c2nc(O)c(O)c(C(=O)NCc3ccc(F)cc3)n2)C1` (stereo not given) yielded a 50% inhibitory concentration (IC50) of 10 nM. The IC95 in [2] worked out at 60 nM; in series [3], 250 nM.

In series [1], `NC(=O)c1nc(-c2cccs2)nc(O)c1O` came in with a half-maximal inhibitory concentration (IC50) of 50000 nM.

`CNC(C)(C)c1nc(O)c(O)c(C(=O)NCc2ccc(F)cc2)n1` returned an IC50 in series [1] of 40 nM. In addition, the IC95 in [2] came to 250 nM; in [3] it was 1000 nM.

Regarding `CN(C)C1(c2nc(O)c(O)c(C(=O)NCc3ccc(F)cc3)n2)CC1`, in [1], 10 nM corresponded to half-maximal inhibition (IC50). Moreover, the IC95 in [2] is 370 nM; in series [3], 1000 nM.

`CN(CCc1nc(O)c(O)c(C(=O)NCc2ccc(F)cc2)n1)Cc1ccccc1` displayed a half-maximal inhibitory concentration (IC50) in [1] of 2000 nM. The IC95 is 10000 nM in series [2] and above 10000 nM in [3].

`CN(C)Cc1ccc(-c2nc(O)c(O)c(C(=O)NCc3ccc(F)cc3)n2)cc1` showed an IC50 in series [1] of 150 nM. Also, in series [2], the IC95 is above 10000 nM.

With `O=C(NCc1ccc(F)cc1)c1nc(-c2nccs2)nc(O)c1O`, in [1], it took 20 nM to reach half-maximal inhibition (IC50).

`Cc1nc(C(=O)NCc2ccc(F)cc2)c(O)c(=O)[nH]1` showed an IC50 in series [1] of 60 nM.

Take `CCN(C)C(C)(C)c1nc(O)c(O)c(C(=O)NCc2ccc(F)cc2)n1`: the IC50 in series [1] is 60 nM. Further, the IC95 was found to be 120 nM in series [2] and 500 nM in [3].

On to `O=C(NCc1ccc(F)cc1)c1nc(C(c2ccccc2)N2CCCCC2)nc(O)c1O` (stereo not given), for which half-maximal inhibition in [1] (IC50) required 100 nM. Besides, in [2], the IC95 was found to be 310 nM.

On to `O=C(NCCc1ccccc1)c1nc(-c2cccs2)nc(O)c1O`, for which 20 nM corresponded to half-maximal inhibition in series [1] (IC50).

`CN(C)C1(c2nc(O)c(O)c(C(=O)NCc3ccc(F)cc3)n2)CCCCC1` showed a half-inhibitory concentration (IC50) in series [1] of 80 nM. In addition, the IC95 in series [2] was 120 nM; in series [3] it was 1000 nM.

In turn, `CC(C)CN1CCCCC1c1nc(O)c(O)c(C(=O)NCc2ccc(F)cc2)n1` (stereo not given) returned an IC50 in [1] of 200 nM. The IC95 in [2] is 1000 nM; in series [3] it was above 1000 nM.

On to `CN(c1ccccc1)c1nc(O)c(O)c(C(=O)NCc2ccc(F)cc2)n1`, for which, in series [1], the IC50 was 150 nM. Moreover, the IC95 in [2] worked out at 2500 nM.

For the compound `CN1CCCC1c1nc(O)c(O)c(C(=O)NCc2ccc(F)cc2)n1` (stereo not given), in [1], inhibition was half-maximal at 120 nM (IC50). The values for the IC95 in [2] and in series [3] were 150 nM and 620 nM, respectively.

The compound `O=C(NCc1ccc(F)cc1)c1nc(C2CCCCN2)nc(O)c1O` (stereo not given) gave a concentration for half-maximal inhibition (IC50) in series [1] of 100 nM. In addition, the figures for the IC95 in [2] and in [3] were 1460 nM and 5830 nM, respectively.

On to `COC(c1ccccc1)c1nc(O)c(O)c(C(=O)NCc2ccc(F)cc2)n1` (stereo not given), for which the concentration for half-maximal inhibition (IC50) in [1] is 70 nM. Besides, in series [2], the IC95 is 2500 nM.

As for `CC(C)c1nc(O)c(O)c(C(=O)NCc2ccc(F)cc2)n1`, the IC50 in series [1] turned out to be 100 nM.

With `CN(C)C1(c2nc(O)c(O)c(C(=O)NCc3ccc(F)cc3)n2)CCOCC1`, the IC50 in series [1] was 26 nM. Also, the IC95 in [2] came out at 40 nM; in series [3], 190 nM.

Take `CN(C)C1(c2nc(O)c(O)c(C(=O)NCc3ccc(F)cc3)n2)CCC1`: half-maximal inhibition in series [1] (IC50) was put at 52 nM. The IC95 in series [2] stood at 20 nM; in series [3], 250 nM.

The compound `CN(C)C1(c2nc(O)c(O)c(C(=O)NCc3ccc(F)cc3)n2)CCCC1` returned a concentration for half-maximal inhibition (IC50) in series [1] of 88 nM. For the same compound, the IC95 is 60 nM in series [2] and 1000 nM in series [3].

A word on the IC50: it is the midpoint of a concentration-inhibition curve. As a reminder, the half-life is the time in which the quantity being followed falls by half. Low values mean rapid decline, high ones slow decline.
